Calls of active or inactive are those of the source. The rule behind the calls is not given here.

For experiment [1], the target named is T1, 5-hydroxytryptamine receptor 3A (Cavia porcellus) (UniProt O70212).
T1 sequence (whole entry): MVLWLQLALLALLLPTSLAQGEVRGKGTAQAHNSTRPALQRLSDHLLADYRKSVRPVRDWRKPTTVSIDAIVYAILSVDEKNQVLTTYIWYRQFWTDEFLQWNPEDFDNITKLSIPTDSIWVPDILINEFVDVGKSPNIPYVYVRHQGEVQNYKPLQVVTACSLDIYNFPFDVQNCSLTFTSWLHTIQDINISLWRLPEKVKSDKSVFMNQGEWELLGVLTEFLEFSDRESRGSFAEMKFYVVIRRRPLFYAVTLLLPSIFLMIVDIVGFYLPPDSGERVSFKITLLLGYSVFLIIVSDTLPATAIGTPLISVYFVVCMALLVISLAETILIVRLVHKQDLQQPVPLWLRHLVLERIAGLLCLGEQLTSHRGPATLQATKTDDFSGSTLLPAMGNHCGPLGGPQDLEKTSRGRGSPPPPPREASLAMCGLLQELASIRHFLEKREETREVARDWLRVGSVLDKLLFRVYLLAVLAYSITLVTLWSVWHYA
The experiment in a line: Intrinsic activity at 5HT3 receptor in Hartley guinea-pig ileum assessed as muscle contraction relative to 5-hydroxytryptamine. Format: tissue-based.

Experiment [2] concerns the target T1, 5-hydroxytryptamine receptor 3A (Cavia porcellus). The experiment in a line: Antagonist activity at 5HT3 receptor in Hartley guinea-pig ileum assessed as effect on 5-hydroxytryptamine-induced muscle contraction. The format is functional, tissue-based. The arrangement: concentration or dose not given beside the values. In outline: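 Contractions to 5-HT recorded isometrically with and without compound present. Vehicle-treated preparation served as time-matched control. Antagonism expressed as the ratio of 5-HT contractile response in presence versus absence of compound.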

Experiment [3] has the same target. In words: Agonist activity at 5HT3 receptor in Hartley guinea-pig ileum assessed as muscle contraction. Format: functional, tissue-based. In outline:
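Compounds added to the bath and contractions recorded isometrically. pD2 = negative log molar concentration giving 50% of maximum contraction, from individual concentration–response curves.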

The target is the same in experiment [4]. In words: Intrinsic activity at 5HT3 receptor in Hartley guinea-pig ileum assessed as muscle contraction at 0.1 mM relative to 5-hydroxytryptamine. Format: tissue-based.

Turning to `CCc1cc(Cl)cc2nc(N3CCN(C)CC3)oc12`, the Intrinsic activity in experiment [1] came to 0.17. Also, the Activity in experiment [2] is 100%. In addition, in experiment [3], the pD2 was found to be 6.82.

Consider `CN1CCN(c2nc3cc(F)ccc3o2)CC1`, for which, in experiment [1], the Intrinsic activity turned out to be 0.64. Moreover, the Activity in experiment [2] is 91%. Also, in experiment [3], the pD2 worked out at 5.57.

`Cc1cccc2nc(N3CCN(C)CC3)oc12`: the Intrinsic activity in experiment [1] worked out at 0.58. Besides, the Activity in experiment [2] amounted to 89%. The pD2 in experiment [3] is 5.48.

`CN1CCN(c2nc3cc(Br)ccc3o2)CC1`: in experiment [1], the Intrinsic activity amounted to 0.48. The Activity in experiment [2] amounted to 89%. For the same compound, the pD2 in experiment [3] was 6.21.

Regarding `COc1cc(C)cc2nc(N3CCN(C)CC3)oc12`, the Intrinsic activity in experiment [1] stood at 0.56. Also, in experiment [2], the Activity worked out at 91%. For the same compound, in experiment [3], the pD2 came to 6.13.

Turning to `CN1CCN(c2nc3cc(C(F)(F)F)ccc3o2)CC1`, in experiment [2], the Activity was determined as 36%. In experiment [4], the result was inactive. The pD2 in experiment [3] was under 4.

Take `CN1CCN(c2nc3cc(N)ccc3o2)CC1`: the Intrinsic activity in experiment [1] is 0.76. The Activity in experiment [2] was found to be 73%. Besides, the pD2 in experiment [3] worked out at 4.97.

For the compound `CN1CCN(c2nc3cc(Cl)ccc3o2)CC1`, the Intrinsic activity in experiment [1] was 0.5. In experiment [2], the Activity turned out to be 92%. The pD2 in experiment [3] is 6.07.

Consider `Cc1ccc2oc(N3CCN(C)CC3)nc2c1`, for which the Intrinsic activity in experiment [1] is 0.72. For the same compound, the Activity in experiment [2] amounted to 87%. Also, in experiment [3], the pD2 turned out to be 6.

On to `CN1CCN(c2nc3cc([N+](=O)[O-])ccc3o2)CC1`, for which the Intrinsic activity in experiment [1] turned out to be 0.52. Further, the Activity in experiment [2] turned out to be 79%. For the same compound, the pD2 in experiment [3] stood at 6.1.

For the compound `NCCc1c[nH]c2ccc(O)cc12`, the Intrinsic activity in experiment [1] came out at 1. Moreover, the pD2 in experiment [3] was 5.34.

On to `CCc1cc(C)cc2nc(N3CCN(C)CC3)oc12`, for which the Intrinsic activity in experiment [1] was determined as 0.26. In addition, the Activity in experiment [2] was 99%. Also, the pD2 in experiment [3] came to 6.46.

As for `Cc1cc(Cl)c2oc(N3CCN(C)CC3)nc2c1`, the Intrinsic activity in experiment [1] was 0.26. Besides, the Activity in experiment [2] was found to be 96%. Besides, the pD2 in experiment [3] is 6.22.

`CCc1ccc2oc(N3CCN(C)CC3)nc2c1`: the Activity in experiment [2] stood at 63%. Also, the outcome in experiment [4] was inactive. For the same compound, the pD2 in experiment [3] was under 4.

Regarding `CN1CCN(c2nc3cc(C(C)(C)C)ccc3o2)CC1`, in experiment [2], the Activity stood at 47%. Moreover, the outcome in experiment [4] was inactive. The pD2 in experiment [3] is under 4.

On to `CC(=O)c1ccc2oc(N3CCN(C)CC3)nc2c1`, for which the Activity in experiment [2] amounted to 22%. Moreover, in experiment [4], the result was inactive. Moreover, the pD2 in experiment [3] is under 4.

`COc1cc(Cl)cc2nc(N3CCN(C)CC3)oc12`: the Intrinsic activity in experiment [1] stood at 0.62. Moreover, the Activity in experiment [2] was 92%. Moreover, in experiment [3], the pD2 came out at 6.16.

On to `Cc1cc(Cl)cc2nc(N3CCN(C)CC3)oc12`, for which, in experiment [1], the Intrinsic activity is 0.24. Besides, in experiment [2], the Activity was determined as 94%. Moreover, the pD2 in experiment [3] stood at 6.7.

On to `Cc1cc(C)c2oc(N3CCN(C)CC3)nc2c1`, for which the Intrinsic activity in experiment [1] is 0.62. In addition, the Activity in experiment [2] is 94%. Besides, the pD2 in experiment [3] was 6.32.

With `CC(C)c1cccc2nc(N3CCN(C)CC3)oc12`, the Activity in experiment [2] was 81%. In experiment [4], the result was inactive. Further, in experiment [3], the pD2 was under 4.

As for `CN1CCN(c2nc3cccc(Cl)c3o2)CC1`, the Intrinsic activity in experiment [1] was determined as 0.24. For the same compound, the Activity in experiment [2] was 90%. Also, the pD2 in experiment [3] is 5.5.

Take `CN1CCN(c2nc3cc(Cl)cc(Cl)c3o2)CC1`: in experiment [1], the Intrinsic activity was 0.14. Moreover, the Activity in experiment [2] amounted to 90%. Moreover, the pD2 in experiment [3] was found to be 6.51.

`CN1CCN(c2nc3ccccc3o2)CC1`: the Intrinsic activity in experiment [1] stood at 0.62. The Activity in experiment [2] was 82%. Also, the pD2 in experiment [3] came to 5.01.

Take `CCc1cccc2nc(N3CCN(C)CC3)oc12`: the Intrinsic activity in experiment [1] was found to be 0.15. Also, in experiment [2], the Activity is 90%. Also, the pD2 in experiment [3] is 5.48.

Consider `CCOC(=O)c1ccc2oc(N3CCN(C)CC3)nc2c1`, for which the Activity in experiment [2] is 28%. The result in experiment [4] was inactive. The pD2 in experiment [3] is under 4.

Consider `CN1C2CCCC1CC(NC(=O)c1nn(C)c3ccccc13)C2` (stereo not drawn), for which, in experiment [2], the Activity was found to be 100%. The outcome in experiment [4] was inactive. Also, in experiment [3], the pD2 was under 4.

`COc1ccc2oc(N3CCN(C)CC3)nc2c1`: the Intrinsic activity in experiment [1] is 0.78. In addition, the Activity in experiment [2] stood at 74%. Further, in experiment [3], the pD2 came out at 4.78.

Turning to `COc1cccc2nc(N3CCN(C)CC3)oc12`, in experiment [2], the Activity is 57%. The outcome in experiment [4] was inactive. Besides, in experiment [3], the pD2 is under 4.

The values above are taken from ChEMBL document CHEMBL1147936, “Regulatory molecules for the 5-HT3 receptor ion channel gating system” (Bioorg Med Chem, 2007).
